From PubChem BioAssay
This is one part of a sample in which hits are shown more often than they occur.
BB579 growth dn: chemicals that inhibit yeast BB579 growth in restrictive medium (lifespan-shortening candidates); S. cerevisiae BB579 growth, OD615, 48 h; inhibition, % at 10 µM; 140,000 compounds, 0.51% hits;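 active = inhibition above a set limit, 3 SD over the mean compound inhibition, cut at about 44% in these data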
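System: Saccharomyces cerevisiae DeaD strain BB579, replicative lifespan model yeast. Buffer or medium: restrictive glucose-based CSMM-D medium. Doses: one dose, 10 µM compound with 0.25% DMSO. Timing: 4 h preincubation and 48 h exposure at 30 °C. Detection: turbidity as optical density at 615 nm. Benchmarks: amphotericin B 10 µg/mL, positive.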
Yeast life ext: yeast lifespan extension; S. cerevisiae growth with nicotinamide, OD615; deaD strain in restrictive glucose medium; inhibition of the nicotinamide effect, % at 10 µM; 130,000 compounds, 0.68% hits; AID 775;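 active = inhibition above a set limit, placed 3 SD over the median of all compounds, cut at about 26% in these data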
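Measured by: optical density (absorbance) at 615 nm; System: modified budding yeast, DeaD strain; Medium: restrictive CSMM-D dextrose medium; Timing: 4 h preincubation then 48 h treatment at 30 °C.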
PostGolgi yeast: growth inhibition of a yeast mutant, post-Golgi transport screen. post-Golgi transport phenotypic cell assay. inhibition, % at 10 µM. 98,000 compounds, 0.9% hits;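 also: yeast cells grown in 1536-well plates; yeast grown about 18 h at 30C before absorbance read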
PostGolgi ctrl: inhibits growth of the yeast control strain | efflux-deficient yeast background strain, growth absorbance A615, 16 h | inhibition, % at 10 µM | 98,000 compounds, 5% hits | AID 738
Numbers stand for hits; n = inactive; x = no result shown. Rule as the data show it, unless noted: active = inhibition above about 30%; inactive = the rest.

SMILES	BB579 growth dn	Yeast life ext	PostGolgi yeast	PostGolgi ctrl
O=C(CSc1ncnc2scc(-c3ccc(Cl)cc3)c12)NCc1ccc2c(c1)OCO2	n	x	x	x
Nc1nc(-c2ccc(Br)s2)c(Br)s1	n	n	n	51.4
CCN(CC)S(=O)(=O)c1cc(NC(=O)C(=O)c2c(-c3ccccc3)cc3ccccn23)ccc1C	n	n	n	n
Oc1ccc(Cl)cc1-c1cc(-c2ccccc2)n[nH]1	n	n	n	65
CCN1CCCC1CN(Cc1cc2cc(C)ccc2[nH]c1=O)C(=O)Nc1ccccc1OC (configuration not stated)	n	n	n	34
Cc1ccc(-c2noc(CSc3nnc(-c4ccncc4)n3-c3ccc(C)cc3)n2)cc1	n	n	n	n
COc1ccc(Cn2c(SCc3cc(C)ccc3C)nc3cc(OC)c(OC)cc3c2=N)cc1	n	n	76	63
Clc1ccc(OCCn2c(-c3ccco3)nc3ccccc32)cc1	n	n	n	53
Oc1ccc2ccccc2c1/C=N/Nc1nnc(-c2ncc[nH]2)c2ccccc12	n	n	n	39
CCOc1c(Cl)cc(Cl)cc1CNCCNCCO	n	n	n	n
CCOC(=O)c1c(C)oc2c1c(C(c1cccnc1)N1CCCCC1)c(O)c1ccccc12 (configuration not stated)	n	50.2	n	52.7
BrC(=C\c1ccccc1)/C=N/N1CCN(Cc2ccccc2)CC1	n	n	n	n
CCOc1ccccc1-c1nc(-c2cc3ccc(C)cc3[nH]c2=O)no1	n	n	n	30.8
Cc1ccc(NC(=O)C2=C(O)c3ccccc3N(C)S2(=O)=O)cc1	n	n	n	n
Cc1ccc(N2C(=O)/C(=C\c3ccco3)SC2=S)cc1	n	n	n	32
Nc1nc(-c2ccccc2)c(N=Nc2ccccc2Cl)s1	n	n	x	x
O=C(NCCc1ccccc1)c1cnn2c(C(F)F)cc(C3CC3)nc12	n	n	n	39
COCCNC(=O)CN1CCC(NC(=O)C(C)(C)C)CC1	n	n	37.0	n
COc1ccc(C(=O)NCCn2ccc3ccccc32)c(OC)c1	n	x	x	x
CC1CCCCN1c1nc(-c2ccncc2)nc2ccccc12 (configuration not stated)	n	n	n	73
CCOC(=O)C1=C(CP(=O)(c2ccccc2)c2ccccc2)NC(=O)NC1c1ccc(Cl)cc1 (configuration not stated)	n	n	x	x
CC(C)CNC(=O)CSc1nnc(CN2CCCCCC2=O)n1-c1ccccn1	n	29	n	n
Cc1nn(-c2ccccc2)c(C)c1C(=O)OCC(=O)N1CCN(S(=O)(=O)c2ccccc2)CC1	n	n	n	96
O=C(CSCc1cccc(Cl)c1)N/N=C/c1ccc(OCC(=O)N2CCCCC2)cc1	n	n	n	42
O=C(c1ccc(C#CC2(O)CCCCC2)cc1)N1CCN(Cc2ccccc2)CC1	n	n	n	30
SMILES	BB579 growth dn	Yeast life ext	PostGolgi yeast	PostGolgi ctrl
CC(C)CN(CC(C)C)C(=S)NC1CCCCC1	n	n	x	x
Cc1ccc(CC(=O)NCc2ccc3c(c2)OCO3)cc1	n	n	n	n
O=C(Nc1ccccc1C(=O)OCc1nnc(-c2ccccc2)o1)c1ccco1	n	n	n	48
O=C(NC1CCCC1)c1sc(=S)n2c1[nH]c(=O)c1ccccc12	n	n	n	51
CC(C)(C)n1nnnc1C(c1ccc(Cl)cc1)N1CCCc2ccccc21 (configuration not stated)	n	n	n	n
Cc1cccc(OCC(=O)NNC(=O)C2CCCCC2C(=O)O)c1 (configuration not stated)	n	n	x	x
CCC(OC(=O)c1cc2sccc2n1C)C(=O)NCc1ccco1 (configuration not stated)	n	n	103	99
Cc1cccc(-c2nnc(NC(=O)c3ccc(Cl)cc3)o2)c1	n	n	94.4	81.0
O=C(c1cnn2c(C(F)F)cc(C3CC3)nc12)N1CCc2ccccc2C1	n	n	n	n
O=S(=O)(NCc1csc(-c2cccnc2)n1)c1ccc(Cl)s1	n	n	n	n
O=C(Nc1cc(C(F)(F)F)ccc1-n1cncn1)c1ccc(-c2ccccc2)cc1	n	n	76	n
COc1cccc(-c2nc(N3CCN(c4ccccc4)CC3)c3ccccc3n2)c1O	n	n	n	n
Brc1ccc(-n2cccc2/C=N/n2cnnc2)cc1	n	n	n	n
Clc1ccc(CSC2=NCCCN2)cc1Cl	n	n	n	n
CCCc1cc(=O)oc2cc(C)c(CN3CCCC3)c(O)c12	n	35	n	n
O=C(COc1ccc(Cl)cc1Cl)NCCCCc1ccccc1	n	n	n	42
CN(C)S(=O)(=O)Oc1ccsc1C(=O)Nc1ccc(Cl)c(Cl)c1	n	n	n	45
O=c1c2ccccc2n2c(-c3cccc(F)c3)nnc2n1Cc1ccccc1	n	n	x	x
CN(C)S(=O)(=O)c1ccc(C(=O)Nc2nc(-c3cc4ccccc4o3)cs2)cc1	n	28.0	x	x
CC(C)(C)c1cnnn1-c1ccc(NC(=O)c2ccc(Br)o2)cc1	n	n	n	44
COc1ccc2c(c1OC)C(=O)N1c3ccccc3C(=O)N(c3ccccc3)C21 (configuration not stated)	n	n	n	n
CC[n+]1c(/C=C2/C=C(C)CC(C)(C)C2)sc2ccc(OC)cc21	n	n	n	n
Cc1ccc(S(=O)(=O)Cc2ccc(C(=O)NCc3ccc4c(c3)OCO4)o2)cc1	n	n	n	34
CCCn1c(SCC(=O)Nc2ccccc2Oc2ccccc2)n[nH]c1=O	n	n	n	n
CC(=O)c1cc(F)c(N2CCN(C(=O)COc3ccc(F)cc3)CC2)cc1C	n	x	x	x
SMILES	BB579 growth dn	Yeast life ext	PostGolgi yeast	PostGolgi ctrl
COc1ccc(-c2nc(NC(=O)CSc3nnc(C)s3)ns2)cc1	n	n	n	n
N#Cc1c(-c2ccccc2)c(-c2ccccc2)n(Cc2ccco2)c1NC(=O)c1cccs1	n	n	n	n
CCn1cnc2sc(C(=O)N(Cc3ccc(N(C)C)cc3)Cc3ccco3)c(C)c2c1=O	n	n	n	39
CCC1CCCCN1c1nc(-c2cccc(OC)c2O)nc2ccccc12 (configuration not stated)	n	n	n	41
Cc1cc(C)n(S(=O)(=O)c2ccc(Cl)c(Cl)c2Cl)n1	n	n	n	n
O=C(OCn1nnc2ccccc2c1=O)c1ccc(S(=O)(=O)N2CCOCC2)cc1	n	n	n	n
CC(=O)c1ccc(NC(=O)c2cn(-c3ccccc3)nc2-c2ccncc2)cc1	n	x	x	x
COC(=O)C1=C(CSCc2ccco2)NC(=O)NC1c1cc(C)ccc1C (configuration not stated)	n	n	n	n
Cc1nnc(SCCn2c(N(C)Cc3ccccc3)nc3c2c(=O)[nH]c(=O)n3C)s1	n	n	n	n
c1ccc(SSc2ccccc2)cc1	n	28	x	x
O=C(NC(=S)N1CCCCC1)c1cccs1	n	n	x	x
Cc1ccc(NC(=O)CNC(=O)c2cccs2)cc1S(=O)(=O)Nc1ccc(Cl)cc1	n	n	x	x
